Legend:
[1] = test system: HT-29 human colon cancer cells; test: Mitochondrial transmembrane potential; format: cell-based; settings: HT-29 cells; for MTP ED50: reduction of mitochondrial transmembrane potential (ΔΨm)
Summary of the method: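 ΔΨm detected with a JC-1 mitochondrial membrane potential kit, following a previously established protocol. A positive control was run alongside the test compounds. Values were reported as ED50.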

human 20S proteasome [2] = target: human 20S proteasome (Homo sapiens, UniProt P28074); test: Proteasome inhibition assay; format: biochemical; settings: for proteasome ED50 / IC50: Table 3, results expressed as ED50; for IC50: read-out: proteasome ED50
human 20S proteasome [3] = test: Proteasome inhibition assay; format: biochemical; settings: Table 3, results expressed as ED50
[4] = test system: human colon cancer cells (HT-29); test: Cytotoxicity assay; format: cell-based; settings: HT-29 cells, standard protocol

proteasome ED50 (human 20S proteasome [2]) | Compound | MTP ED50 [1] | further results
>20 µM | 7-methoxychamanetin [compound 6] | 13.6 µM | –
– | O=C1C[C@@H](c2ccccc2)Oc2c(Cc3ccccc3O)c(O)c(Cc3ccccc3O)c(O)c21 [compound 7, dichamanetin] | 3.6 µM | inhibitory effect in proteasome assay (human 20S proteasome [2]; human 20S proteasome bioassay): did not show any inhibitory effect; proteasome ED50 (human 20S proteasome [3]): >20 µM
– | O=C1C[C@@H](c2ccccc2)Oc2cc(O)cc(O)c21 [compound 10, pinocembrin] | >20 µM | MTP ED50 (text, printed in μg/mL) ([1]; called inactive): > 20 µg/mL; IC50 (human 20S proteasome [2]): 2.87 ± 0.26 µM
>20 µM | 5,7-dihydroxy-6-(2‴-hydroxy-5‴-(2′‴-hydroxy-5′‴-(2″‴-hydroxy-5″‴-(2‴‴-hydroxybenzyl)benzyl)benzyl) benzyl)-8-(2″-hydroxybenzyl)-flavanone [compound 3] | 2.5 µM | –
>20 µM | 5″-(2′‴-hydroxybenzyl)uvarinol [compound 9] | 2.3 µM | –
>20 µM | O=C1C[C@@H](c2ccccc2)Oc2c(Cc3cc(Cc4cc(Cc5ccccc5O)ccc4O)ccc3O)c(O)c(Cc3ccccc3O)c(O)c21 [compound 1, (2S)-5,7-dihydroxy-8-(2″-hydroxy-5″-(2′‴-hydroxy-5′‴-(2″‴-hydroxybenzyl)benzyl)benzyl)-6-(2‴-hydroxybenzyl)-flavanone] | 3.7 µM | –
– | O=C1C[C@@H](c2ccccc2)Oc2cc(O)c(Cc3ccccc3O)c(O)c21 [compound 5, isochamanetin] | 7.7 µM | IC50 (human 20S proteasome [2]): > 20 µM
>20 µM | O=C1C[C@@H](c2ccccc2)Oc2c(Cc3cc(Cc4ccccc4O)ccc3O)c(O)c(Cc3cc(Cc4cc(Cc5ccccc5O)ccc4O)ccc3O)c(O)c21 [compound 4, (2S)-5,7-dihydroxy-6-(2‴-hydroxy-5‴-(2″‴-hydroxy-5″‴-(2‴‴-hydroxybenzyl)benzyl)benzyl)-8-(2″-hydroxy-5′‴-(2′‴-hydroxybenzyl)benzyl)-flavanone] | 3.9 µM | –
3.45 ± 0.18 µM | 7-methoxydichamanetin [compound 8] | 1.6 µM | –
>20 µM | O=C1C[C@@H](c2ccccc2)Oc2c(Cc3ccccc3O)c(O)c(Cc3cc(Cc4cc(Cc5ccccc5O)ccc4O)ccc3O)c(O)c21 [compound 2, (2S)-5,7-dihydroxy-6-(2‴-hydroxy-5‴-(2′‴-hydroxy-5′‴-(2″‴-hydroxybenzyl)benzyl)benzyl)-8-(2″-hydroxybenzyl)-flavanone] | 6.8 µM | –
– | CC(=O)O[C@H]1C(=O)[C@@]2(C)[C@H]([C@H](OC(=O)c3ccccc3)[C@]3(O)C[C@H](OC(=O)[C@H](O)[C@@H](NC(=O)c4ccccc4)c4ccccc4)C(C)=C1C3(C)C)[C@]1(OC(C)=O)CO[C@@H]1C[C@@H]2O [Paclitaxel] | – | cytotoxicity ED50 [4]: 0.006 µM

Compound | proteasome ED50 (human 20S proteasome [2]) | MTP ED50 [1] | further results
pipercallosine [compound 11] | >20 µM | 4.6 µM | –

— paper PMC3206604 (Journal of natural products, 2011)
